According to ChEMBL document CHEMBL1133479 (J Med Chem, 2000):

How the values were obtained:
[1] = target: T1, Melatonin receptor type 1B (Homo sapiens, UniProt P49286); assay: Binding affinity for melatonin receptor type 1B, expressed in HEK293 cells (2-[125I]iodomelatonin is used as radioligand); assay type: cell-based
T1 sequence (P49286 whole entry): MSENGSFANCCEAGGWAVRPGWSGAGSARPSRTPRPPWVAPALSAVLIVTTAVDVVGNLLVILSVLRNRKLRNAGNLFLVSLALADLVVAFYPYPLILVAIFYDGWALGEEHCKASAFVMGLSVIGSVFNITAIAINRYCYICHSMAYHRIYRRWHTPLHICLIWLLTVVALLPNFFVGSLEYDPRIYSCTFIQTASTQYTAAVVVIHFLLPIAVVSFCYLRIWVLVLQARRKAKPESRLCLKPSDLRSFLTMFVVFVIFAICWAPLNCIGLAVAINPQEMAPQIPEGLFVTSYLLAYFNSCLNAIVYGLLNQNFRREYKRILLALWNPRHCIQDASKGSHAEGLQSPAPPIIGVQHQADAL

[2] = target: Melatonin receptor type 1A (Homo sapiens, UniProt P48039); assay: Binding affinity for human melatonin receptor type 1A, expressed in HEK293 cells (2-[125I]iodomelatonin is used as radioligand); assay type: cell-based
Chain of Melatonin receptor type 1A (P48039 whole entry): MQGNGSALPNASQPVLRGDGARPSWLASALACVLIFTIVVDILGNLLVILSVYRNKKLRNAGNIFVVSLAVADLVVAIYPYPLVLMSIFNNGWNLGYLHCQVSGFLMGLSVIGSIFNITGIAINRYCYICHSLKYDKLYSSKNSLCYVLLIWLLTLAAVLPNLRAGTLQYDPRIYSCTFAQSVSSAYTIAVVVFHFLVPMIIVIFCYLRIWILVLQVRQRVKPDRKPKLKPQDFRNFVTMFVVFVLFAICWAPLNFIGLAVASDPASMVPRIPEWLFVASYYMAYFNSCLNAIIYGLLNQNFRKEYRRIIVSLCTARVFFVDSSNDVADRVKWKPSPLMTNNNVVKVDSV

[3] = target: Melatonin receptor (Gallus gallus, UniProt P49288+P51050+P49285); assay: Binding affinity is evaluated for chicken brain melatonin receptor using 2-[125I]iodomelatonin as radioligand
[4] = Melanophore aggregation of the dermal melanocytes of Xenopus laevis tadpoles with regard to melatonin (=1); assay type: functional
[5] = Melanophore aggregation of the dermal melanocytes of Xenopus laevis tadpoles; assay type: functional
[6] = compound is evaluated for melanophore aggregation of the dermal melanocytes of Xenopus laevis tadpoles with regard to melatonin (=1); assay type: functional
[7] = Percentage of maximum effect observed with regard to that of melatonin (100%); assay type: functional
Procedure, shortened: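 Tadpole skin-lightening assay (melanophore index, 5 concentrations, 15 min exposure).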

| SMILES | Ki [1] [nM] | Ki [2] [nM] | Ki [3] [nM] | Potency [4] | EC50 [5] [nM] | Potency [6] | Effect [7] [%] |
| --- | --- | --- | --- | --- | --- | --- | --- |
| COc1ccc2ccc(OC)c3c2c1CCC3CCNC(=O)C1CC1 (configuration not stated) | 1.59 | 0.66 | 11.2 |  |  |  |  |
| COc1ccc2ccc(OC)c3c2c1CCC3CCNC(C)=O (configuration not stated) | 0.55 | 0.2 | 3.6 | 2.5 | 2.65 |  |  |
| CCC(=O)NCC1CCc2c(OC)ccc3cccc1c23 (configuration not stated) | 0.13 | 0.19 | 0.7 |  |  |  |  |
| COc1ccc2cccc3c2c1C(CCNC(=O)C1CC1)C3 (configuration not stated) | 41.8 | 10 | 97.1 |  |  |  |  |
| CCCC(=O)NCCC1CCc2cccc3ccc(OC)c1c23 (configuration not stated) |  |  | 0.43 |  |  |  |  |
| CCCC(=O)NCC1Cc2cccc3ccc(OC)c1c23 (single isomer, unassigned; (+)) | 7.4 | 3.9 | 4.3 |  |  |  |  |
| COc1ccc2cccc3c2c1C(CCNC(C)=O)CC3 (configuration not stated) | 0.39 | 0.1 | 24.4 | 0.007 | 428 |  |  |
| CC(=O)NCC1CCc2cccc3cccc1c23 (configuration not stated) | 0.22 | 1.2 | 5.5 |  |  |  |  |
| CCCC(=O)NCCC1CCc2c(OC)ccc3ccc(OC)c1c23 (configuration not stated) | 0.19 | 0.057 | 0.14 | 37.7 | 0.18 |  |  |
| COc1ccc2cccc3c2c1C(CNC(C)=O)CC3 (configuration not stated) | 0.094 | 0.01 | 0.04 | 67.9 | 0.1 |  |  |
| COc1ccc2cccc3c2c1C(CNC(=O)C1CC1)C3 (configuration not stated) | 0.31 | 1.32 | 3.8 |  |  |  |  |
| CCCC(=O)NCC1CCc2c(OC)ccc3cccc1c23 (stereo in doubt; 13c) | 0.11 | 0.45 | 0.36 |  | 1.61 | 13.3 |  |
| CCCC(=O)NCC1CCc2c(OC)ccc3cccc1c23 (stereo in doubt; 13c (+)) | 4.07 | 2.9 | 21.7 |  |  |  |  |
| CCCC(=O)NCCC1Cc2cccc3ccc(OC)c1c23 (configuration not stated) | 0.34 | 0.37 | 2.4 |  |  |  |  |
| CCCC(=O)NCC1CCc2c(OC)ccc3ccc(OC)c1c23 (single isomer, unassigned; (-)) |  |  | 0.034 |  |  |  |  |
| CCCC(=O)NCC1Cc2cccc3cccc1c23 (configuration not stated) | 0.093 | 0.79 | 4.3 |  | 26 |  | < 50 |
| CCCC(=O)NCCC1CCc2c(OC)ccc3cccc1c23 (configuration not stated) |  |  | 28.1 |  |  |  |  |
| COc1ccc2ccc(OC)c3c2c1CCC3CNC(C)=O (configuration not stated) | 0.145 | 0.015 | 0.054 | 271.6 | 0.025 |  |  |
| CCC(=O)NCC1CCc2c(OC)ccc3ccc(OC)c1c23 (configuration not stated) | 0.153 | 0.012 | 0.011 |  |  |  |  |
| COc1ccc2cccc(CCNC(C)=O)c2c1 [AGOMELATINE] |  |  |  | 0.8 | 0.53 |  |  |
| CCC(=O)NCCC1Cc2cccc3ccc(OC)c1c23 (configuration not stated) | 0.24 | 0.22 | 4.75 |  |  |  |  |
| CCC(=O)NCCC1Cc2cccc3cccc1c23 (configuration not stated) | 1.86 | 4.34 | 101.8 |  |  |  |  |
| CCCC(=O)NCCC1Cc2cccc3cccc1c23 (configuration not stated) | 1.86 | 6.41 | 73.7 |  |  |  |  |

| SMILES | Ki [1] [nM] | Ki [2] [nM] | Ki [3] [nM] | Potency [4] | EC50 [5] [nM] | Potency [6] | Effect [7] [%] |
| --- | --- | --- | --- | --- | --- | --- | --- |
| O=C(NCC1Cc2cccc3cccc1c23)C1CC1 (configuration not stated) | 0.57 | 1.06 | 40.5 |  |  |  |  |
| COc1ccc2cccc3c2c1C(CNC(C)=O)C3 (configuration not stated) | 0.12 | 0.12 | 2.95 | 1.33 | 5.08 |  |  |
| CC(=O)NCC1Cc2cccc3cccc1c23 (configuration not stated) | 0.51 | 4.24 | 36.1 |  | > 1000 |  | < 50 |
| CCC(=O)NCCC1CCc2c(OC)ccc3ccc(OC)c1c23 (configuration not stated) | 0.55 | 0.07 | 0.8 |  |  |  |  |
| CCCC(=O)NCC1CCc2c(OC)ccc3ccc(OC)c1c23 (stereo in doubt; 15c) | 0.1 | 0.016 | 0.07 | 1697 | 0.004 |  |  |
| CCCC(=O)NCC1CCc2cccc3cccc1c23 (configuration not stated) | 0.18 |  | 3.2 |  |  |  |  |
| CCC(=O)NCCC1CCc2c(OC)ccc3cccc1c23 (configuration not stated) | 4.03 | 2.08 | 31.7 |  |  |  |  |
| COc1ccc2cccc3c2c1C(CCNC(C)=O)C3 (configuration not stated) | 0.59 | 0.41 | 2.7 |  | > 1000 |  | 50 |
| COc1ccc2cccc3c2c1CCC3CCNC(C)=O (configuration not stated) | 11.8 | 8.9 | 145 |  | > 1000 |  | 50 |
| CCCC(=O)NCC1CCc2cccc3ccc(OC)c1c23 (configuration not stated) | 0.069 | 0.008 | 0.02 | 84.8 | 0.08 |  |  |
| CCC(=O)NCC1Cc2cccc3cccc1c23 (configuration not stated) | 0.22 | 2.65 | 14.3 |  |  |  |  |
| O=C(NCCC1Cc2cccc3cccc1c23)C1CC1 (configuration not stated) | 16.2 | 6.48 | 399 |  |  |  |  |
| CCCC(=O)NCC1Cc2cccc3ccc(OC)c1c23 (stereo in doubt; 20c) | 0.35 | 0.37 | 0.16 | 14.7 | 0.46 |  |  |
| CCCC(=O)NCC1Cc2cccc3ccc(OC)c1c23 (single isomer, unassigned; (-)) | 0.034 | 0.03 | 0.15 |  |  |  |  |
| CCCC(=O)NCC1CCc2c(OC)ccc3ccc(OC)c1c23 (single isomer, unassigned; (+)) |  |  | 0.31 |  |  |  |  |
| CCC(=O)NCC1Cc2cccc3ccc(OC)c1c23 (configuration not stated) | 0.085 | 0.1 | 0.9 |  |  |  |  |
| COc1ccc2cccc3c2c1CCC3CNC(C)=O (configuration not stated) | 0.41 | 0.8 | 0.9 | 0.11 | 57.8 |  |  |
| CCCC(=O)NCC1CCc2c(OC)ccc3cccc1c23 (single isomer, unassigned; (-)) | 0.068 | 0.11 | 0.8 |  |  |  |  |
| CC(=O)NCCC1Cc2cccc3cccc1c23 (configuration not stated) | 3.83 | 6.5 | 123.3 |  | > 1000 |  | < 50 |
| COc1ccc2cccc3c2c1CCC3CCNC(=O)C1CC1 (configuration not stated) | 13.2 | 1.89 | 43.4 |  |  |  |  |
| COc1ccc2cccc3c2c1CCC3CNC(=O)C1CC1 (configuration not stated) | 0.79 | 0.95 | 4.6 |  |  |  |  |
| COc1ccc2ccc(OC)c3c2c1CCC3CNC(=O)C1CC1 (configuration not stated) | 0.26 | 0.026 | 0.13 |  |  |  |  |
